Experimental data published in ChEMBL document CHEMBL1137087, “Discovery of novel 2,8-diazaspiro[4.5]decanes as orally active glycoprotein IIb-IIIa antagonists” (J Med Chem, 2004).
“And” between values parts separate entries of the source, which are not always exact repeats. Identical values can stand only once.

How the values were obtained:
[1] = target: Integrin alpha-IIb/beta-3 (Homo sapiens, UniProt P05106+P08514); assay: Tested for inhibition of the binding of fibrinogen to purified human GPIIb-IIIa in a 96-well format (ELISA assay); assay type: protein-complex assay
Integrin alpha-IIb/beta-3, sequence (P05106 27-788 limits assumed): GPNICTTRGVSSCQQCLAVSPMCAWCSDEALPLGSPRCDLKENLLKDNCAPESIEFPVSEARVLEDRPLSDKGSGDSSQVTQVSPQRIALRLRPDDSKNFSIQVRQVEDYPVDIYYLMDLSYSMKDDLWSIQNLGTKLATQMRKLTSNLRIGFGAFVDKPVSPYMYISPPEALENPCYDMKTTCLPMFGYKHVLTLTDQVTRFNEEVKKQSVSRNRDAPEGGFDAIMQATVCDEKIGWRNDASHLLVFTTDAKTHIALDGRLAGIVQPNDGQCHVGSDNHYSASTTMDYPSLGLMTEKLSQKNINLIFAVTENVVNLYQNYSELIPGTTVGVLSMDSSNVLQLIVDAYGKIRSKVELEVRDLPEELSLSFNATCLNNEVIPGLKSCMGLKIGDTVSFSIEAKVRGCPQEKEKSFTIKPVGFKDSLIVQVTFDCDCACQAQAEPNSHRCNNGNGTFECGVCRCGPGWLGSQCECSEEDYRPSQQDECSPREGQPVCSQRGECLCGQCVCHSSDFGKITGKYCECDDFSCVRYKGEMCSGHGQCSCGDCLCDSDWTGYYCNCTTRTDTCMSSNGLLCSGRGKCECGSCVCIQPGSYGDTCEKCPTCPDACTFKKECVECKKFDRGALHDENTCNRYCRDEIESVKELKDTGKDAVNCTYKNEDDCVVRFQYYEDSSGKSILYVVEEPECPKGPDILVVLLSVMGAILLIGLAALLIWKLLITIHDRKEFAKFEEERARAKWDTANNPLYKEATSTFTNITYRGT
Integrin alpha-IIb/beta-3, sequence (P08514 32-887 limits assumed): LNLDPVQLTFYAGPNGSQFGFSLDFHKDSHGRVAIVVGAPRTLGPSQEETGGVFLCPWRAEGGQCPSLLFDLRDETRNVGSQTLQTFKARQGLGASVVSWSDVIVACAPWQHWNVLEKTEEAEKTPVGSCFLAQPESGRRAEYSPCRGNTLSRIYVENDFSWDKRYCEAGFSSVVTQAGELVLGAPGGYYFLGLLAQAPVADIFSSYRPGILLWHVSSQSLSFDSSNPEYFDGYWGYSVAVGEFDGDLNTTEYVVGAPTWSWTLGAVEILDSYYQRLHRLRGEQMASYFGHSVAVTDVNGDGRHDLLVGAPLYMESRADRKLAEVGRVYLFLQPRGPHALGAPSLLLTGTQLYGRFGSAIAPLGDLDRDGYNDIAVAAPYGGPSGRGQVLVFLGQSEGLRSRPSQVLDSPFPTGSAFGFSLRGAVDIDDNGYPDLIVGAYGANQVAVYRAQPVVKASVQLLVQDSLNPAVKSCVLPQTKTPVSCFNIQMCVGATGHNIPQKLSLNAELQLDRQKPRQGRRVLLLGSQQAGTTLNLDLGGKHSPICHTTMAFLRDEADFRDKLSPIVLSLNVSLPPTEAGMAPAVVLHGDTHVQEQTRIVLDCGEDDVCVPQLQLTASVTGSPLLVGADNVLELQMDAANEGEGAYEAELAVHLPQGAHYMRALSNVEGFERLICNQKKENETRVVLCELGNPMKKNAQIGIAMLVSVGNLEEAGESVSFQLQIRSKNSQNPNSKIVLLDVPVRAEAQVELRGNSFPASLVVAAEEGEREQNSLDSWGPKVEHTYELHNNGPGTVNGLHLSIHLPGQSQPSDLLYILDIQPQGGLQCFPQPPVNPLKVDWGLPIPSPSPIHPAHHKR
Integrin alpha-IIb/beta-3, sequence (P08514 891-1039 limits assumed): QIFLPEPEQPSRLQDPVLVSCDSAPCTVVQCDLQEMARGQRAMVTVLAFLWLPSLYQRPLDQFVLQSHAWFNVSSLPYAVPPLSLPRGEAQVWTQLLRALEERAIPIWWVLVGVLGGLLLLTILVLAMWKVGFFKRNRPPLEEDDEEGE
Procedure, shortened: (§1)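 Purified GPIIb-IIIa or vitronectin receptor, 0.5 μg/well, coated overnight at 4 °C, BSA-blocked. Compound plus 10 nM biotinylated ligand added in triplicate, 2 h at room temperature, pH 7.4 Tris with CaCl2 and BSA.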

[2] = (§2) Area under curve was determined after oral administration in rats; assay type: ADME, organism-based; set-up: concentration or dose not given beside the values; conditions: rat, in vivo
Procedure, shortened: (§3)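 Sprague Dawley rats instrumented 2 days before, conscious; prodrug in water given orally and free acid in 50% PEG-300 intravenously, 1 mg/kg each, six rats per group. Serial blood sampling on EDTA or citrate; plasma deproteinized with acetonitrile plus internal standard, filtered. AUC, Cmax and t1/2β from mean concentration–time curves; F = oral AUC / iv AUC.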

[3] = tested on: Mus musculus; assay: Compound was tested for bleeding time in mice at a dose of 10 mg/kg vs DMSO (vehicle); assay type: functional
Procedure, shortened: (§4)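 Anesthetized female C57/bl mice given an iv tail-vein bolus in 10% DMSO in water (~150 μL); vehicle controls received DMSO. Tail transected 2 mm from the tip and immersed in 37 °C normal saline. Bleeding time recorded to cessation of flow by visual inspection, up to 900 s.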

[4] = tested on: Mus musculus; assay: Compound was tested for bleeding time in mice at a dose of 40 mg/kg vs DMSO (vehicle); assay type: functional; procedure, shortened: as §4
[5] = tested on: Mus musculus; assay: Compound was tested for bleeding time in mice at a dose of 50 mg/kg vs DMSO (vehicle); assay type: functional; procedure, shortened: as §4
[6] = tested on: Mus musculus; assay: Compound was tested for bleeding time in mice at a dose of 100 mg/kg vs DMSO (vehicle); assay type: functional; procedure, shortened: as §4
[7] = Clearance of the drug was measured in cynomolgus; assay type: ADME; conditions: cercopithecidae, in vivo; read-out: CI
Procedure, shortened: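 Fasted, chair-restrained cynomolgus monkeys. Active acid given as a 15 min iv infusion in 50% PEG-300 diluted with plasmalyte; prodrug given a week later in water by nasogastric tube to the same animals. EDTA plasma sampled over 0–48 h and assayed by LC/MS/MS. t1/2β taken from the terminal log-linear phase; Vz = dose/(AUCINF·λz); F corrected for molecular weight and dose.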

[8] = as §2; assay type: ADME, organism-based; conditions: rat, in vivo; procedure, shortened: as §3
[9] = species: Canis familiaris; assay: Clearance of the drug was measured in the plasma of dog; assay type: ADME, organism-based, Canis lupus familiaris; conditions: in vivo
Procedure, shortened: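 Fasted male beagle dogs (n = 4): prodrug at 1 mg/kg orally, active drug intravenously. Plasma drug measured by LC/MS/MS. t1/2β from the linear portion of the log concentration–time curve; Vz = dose/(AUCINF·λz); F corrected for molecular weight and dose differences.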

[10] = target: Integrin alpha-V/beta-3 (Homo sapiens, UniProt P05106+P06756); assay: Inhibition of vitronectin binding to Vitronectin receptor (alpha V beta 3); assay type: protein-complex assay
Integrin alpha-V/beta-3, sequence (P05106 27-788 limits assumed): as the sequence (P05106 27-788 limits assumed) above
Integrin alpha-V/beta-3, sequence (P06756 31-889 limits assumed): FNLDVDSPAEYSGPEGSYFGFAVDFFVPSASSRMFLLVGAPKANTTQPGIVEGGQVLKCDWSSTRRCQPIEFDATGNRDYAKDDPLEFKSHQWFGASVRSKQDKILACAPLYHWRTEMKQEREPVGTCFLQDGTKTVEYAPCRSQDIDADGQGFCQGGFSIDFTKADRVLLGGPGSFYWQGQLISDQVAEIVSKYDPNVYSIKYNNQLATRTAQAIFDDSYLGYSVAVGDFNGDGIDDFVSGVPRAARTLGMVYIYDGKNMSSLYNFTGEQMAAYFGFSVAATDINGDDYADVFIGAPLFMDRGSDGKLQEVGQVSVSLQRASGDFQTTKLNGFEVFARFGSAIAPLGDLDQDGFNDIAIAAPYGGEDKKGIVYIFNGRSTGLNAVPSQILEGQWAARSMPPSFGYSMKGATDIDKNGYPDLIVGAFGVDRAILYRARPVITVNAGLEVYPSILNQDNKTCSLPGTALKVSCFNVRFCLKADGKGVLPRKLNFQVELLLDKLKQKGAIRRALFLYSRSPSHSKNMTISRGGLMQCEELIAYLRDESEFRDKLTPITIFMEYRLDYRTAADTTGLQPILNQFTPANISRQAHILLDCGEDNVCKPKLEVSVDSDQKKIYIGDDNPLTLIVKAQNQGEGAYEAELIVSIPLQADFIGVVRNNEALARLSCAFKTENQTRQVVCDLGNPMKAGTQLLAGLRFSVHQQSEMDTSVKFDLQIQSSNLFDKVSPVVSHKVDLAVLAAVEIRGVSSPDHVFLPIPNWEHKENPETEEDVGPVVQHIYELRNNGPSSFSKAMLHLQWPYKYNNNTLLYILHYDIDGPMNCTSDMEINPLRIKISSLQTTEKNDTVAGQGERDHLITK
Integrin alpha-V/beta-3, sequence (P06756 891-1048 limits assumed): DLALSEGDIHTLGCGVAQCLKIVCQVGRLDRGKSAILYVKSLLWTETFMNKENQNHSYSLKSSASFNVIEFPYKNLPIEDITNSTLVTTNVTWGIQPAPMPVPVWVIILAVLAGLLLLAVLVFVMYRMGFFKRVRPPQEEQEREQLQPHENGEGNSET
Procedure, shortened: as §1, with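 “BSA. Detected by anti-biotin alkaline phosphatase conjugate, read at 405 nm; BSA-well binding subtracted; IC50 from three experiments.” for “BSA.”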

[11] = Inhibition of Human umbilical vein endothelial cells (HUVEC) adhesion to Vitronectin; assay type: cell-based
[12] = Inhibition of Human umbilical vein endothelial cells (HUVEC) adhesion to fibronectin; assay type: cell-based
[13] = species: Rattus norvegicus; assay: Bioavailability in rat; assay type: ADME, organism-based; conditions: in vivo; procedure, shortened: as §3
[14] = Inhibition of Human umbilical vein endothelial cells (HUVEC) adhesion to vitronectin; assay type: cell-based

Structure (SMILES) | IC50 [1] | also measured
Cc1ccc(S(=O)(=O)N[C@@H](CNC(=O)N2CCC3(CC2)C(=O)N(c2ccc(C(=N)N)cc2)C(=O)N3C)C(=O)O)cc1 | 2 nM | 
N=C(N)c1ccc(N2CC3(CCN(C(=O)CCCC(=O)O)CC3)NC2=O)cc1 | 751 nM | 
CN1C(=O)N(c2ccc(C(=N)N)cc2)C(=O)C12CCN(C(=O)CCCC(=O)O)CC2 | 100 nM | 
CCOC(=O)CCNC(=O)N1CCC2(CC1)CN(c1ccc(C(=N)NO)cc1)C(=O)N2C |  | AUC [2]: 24 ng·h/mL
N=C(N)c1ccc(N2CC3(CCN(C(=O)CC(=O)O)CC3)CC2=O)cc1 | 25000 nM | 
NC(=NN1CCOCC1)c1ccc(N2CCC3(CCN(C(=O)CCCC(=O)O)CC3)C2=O)cc1 | 4180 nM | 
CN1C(=O)N(c2ccc(C(=N)N)cc2)CC12CCN(C(=O)NCCC(=O)O)CC2 | 400 nM | 
N=C(N)c1ccc(N2C(=O)NC3(CCN(C(=O)CCCC(=O)O)CC3)C2=O)cc1 | 21 nM | 
CN1C(=O)N(c2ccc(C(=N)N)cc2)CC12CCN(C(=O)CC(CC(=O)O)c1ccccc1)CC2 (centres undefined) | 20 nM | 
CCCCOC(=O)N[C@@H](CCC(=O)N1CCC2(CC1)CCN(c1ccc(C(=N)NO)cc1)C2=O)C(=O)OCC |  | AUC [2]: 184 ng·h/mL
N=C(N)c1ccc(N2C(=O)CC3(CCN(C(=O)CCCC(=O)O)CC3)C2=O)cc1 | 430 nM | 
Cc1noc(C)c1S(=O)(=O)N[C@@H](CCC(=O)N1CCC2(CC1)CCN(c1ccc(C(=N)N)cc1)C2=O)C(=O)O | 5 nM | Bleeding time [3]: 96.7 s; Bleeding time [4]: 196.5 s; Bleeding time [5]: 562.5 s; Bleeding time [6]: 890.6 s
N=C(N)c1ccc(N2CC3(CCN(C(=O)NCCC(=O)O)CC3)CC2=O)cc1 | 350 nM | 
CN1C(=O)N(c2ccc(C(=N)N)cc2)CC12CCN(C(=O)CCCC(=O)O)CC2 | 1020 nM | 
N=C(N)c1ccc(N2CC3(CCN(C(=O)CCCC(=O)O)CC3)CC2=O)cc1 | 650 nM | 
C[C@H](CC(=O)O)CC(=O)N1CCC2(CC1)CCN(c1ccc(C(=N)N)cc1)C2=O | 5 nM | 
CC(C)(COC(=O)N1CCC2(CC1)CC(=O)N(c1ccc(C(=N)N)cc1)C2)C(=O)O | 15000 nM | 
N=C(N)c1ccc(N2CCC3(CCN(C(=O)CC(CC(=O)O)c4ccccc4)CC3)C2=O)cc1 (centres undefined) | 90 nM | 
N=C(N)c1ccc(N2CCC3(CCN(CCCCC(=O)O)CC3)C2=O)cc1 | 7800 nM | 
CCOC(=O)CCNC(=O)N1CCC2(CC1)CCN(c1ccc(C(=N)NO)cc1)C2=O |  | clearance [7]: 5.12 mL/min/kg; AUC [8]: 565 ng·h/mL; CI [9]: 8.43 mL/min/kg
Cc1noc(C)c1S(=O)(=O)N[C@@H](CCC(=O)N1CCC2(CC1)C(=O)N(c1ccc(C(=N)N)cc1)C(=O)N2C)C(=O)O | 16 nM | 
CCOC(=O)CCNC(=O)N1CCC2(CC1)CC(=O)N(c1ccc(C(=N)NO)cc1)C2 |  | AUC [2]: 95.6 ng·h/mL
CCOC(=O)COCC(=O)N1CCC2(CC1)CCN(c1ccc(C(=N)NO)cc1)C2=O |  | clearance [7]: 2.7 mL/min/kg; AUC [2]: 651 ng·h/mL; CI [9]: 3.28 mL/min/kg

Structure (SMILES) | IC50 [1] | also measured
CCNC(=N)c1ccc(N2CCC3(CCN(C(=O)CCCC(=O)O)CC3)C2=O)cc1 | 841 nM | 
CN1C(=O)N(c2ccc(C(=N)N)cc2)C(=O)C12CCN(C(=O)NC(CC(=O)O)c1ccccc1)CC2 (centres undefined) | 50 nM | 
CN1C(=O)N(c2ccc(C(=N)N)cc2)C(=O)C12CCN(C(=O)CC(CC(=O)O)c1ccccc1)CC2 (centres undefined) | 32 nM | 
CCCCOC(=O)N[C@@H](CCC(=O)N1CCC2(CC1)CC(=O)N(c1ccc(C(=N)N)cc1)C2=O)C(=O)O | 30 nM | 
N=C(N)c1ccc(N2CCC3(CCN(C(=O)CC(=O)O)CC3)C2=O)cc1 | 15800 nM | 
N=C(N)c1ccc(N2CCC3(CCN(C(=O)CCCC(=O)O)CC3)C2=O)cc1 | 4 nM | IC50 [10]: > 50000 nM; IC50 [11]: > 50000 nM; IC50 [12]: > 50000 nM
CCOC(=O)CCNC(=O)N1CCC2(CC1)C(=O)N(c1ccc(C(=N)NO)cc1)C(=O)N2C |  | AUC [2]: 60 ng·h/mL
CCOC(=O)CC(CC(=O)N1CCC2(CC1)CCN(c1ccc(C(=N)NO)cc1)C2=O)c1ccccc1 (centres undefined) |  | AUC [2]: 7.9 ng·h/mL
CCOC(=O)CCCC(=O)N1CCC2(CC1)CCN(c1ccc(C(=N)NO)cc1)C2=O |  | clearance [7]: 6.51 mL/min/kg; AUC [2]: 501 ng·h/mL; CI [9]: 6.44 mL/min/kg
C[C@@H](CC(=O)O)CC(=O)N1CCC2(CC1)CCN(c1ccc(C(=N)N)cc1)C2=O | 4 nM | 
N=C(N)c1ccc(N2C(=O)CC3(CCN(C(=O)NCCC(=O)O)CC3)C2=O)cc1 | 410 nM | 
N=C(N)c1ccc(N2CC3(CCN(C(=O)CCCCC(=O)O)CC3)CC2=O)cc1 | 7300 nM | 
CC(CC(=O)O)NC(=O)N1CCC2(CC1)CCN(c1ccc(C(=N)N)cc1)C2=O (centres undefined) | 4 nM | 
C[C@H](CC(=O)O)NC(=O)N1CCC2(CC1)CCN(c1ccc(C(=N)N)cc1)C2=O | 5 nM | 
CCCCOC(=O)N[C@@H](CCC(=O)N1CCC2(CC1)CCN(c1ccc(C(=N)N)cc1)C2=O)C(=O)O | 5 nM | 
N=C(N)c1ccc(N2CCC3(CCN(C(=O)NCCC(=O)O)CC3)C2=O)cc1 | 4 nM and 3.9 nM | IC50 [10]: > 50000 nM
N=C(N)c1ccc(N2CCC3(CCN(C(=O)COCC(=O)O)CC3)C2=O)cc1 | 17 nM | IC50 [10]: > 50000 nM
CCCCOC(=O)N[C@@H](CCC(=O)N1CCC2(CC1)C(=O)N(c1ccc(C(=N)NO)cc1)C(=O)N2C)C(=O)OCC |  | F [13]: Not detected
N=C(N)c1ccc(N2CC3(CCN(C(=O)CCC(=O)O)CC3)CC2=O)cc1 | 10500 nM | 
N=C(N)c1ccc(N2CCC3(CCN(C(=O)CCC(=O)O)CC3)C2=O)cc1 | 5600 nM | 
N=C(N)c1ccc(N2C(=O)NC3(CCN(C(=O)NCCC(=O)O)CC3)C2=O)cc1 | 329 nM | 
CCOC(=O)CCNC(=O)N[C@H]1CCN(c2ccc(C(=N)N)cc2)C1=O [ORBOFIBAN] | 2.38 nM | 
CCOC(=O)COC1CCN(C(=O)[C@H](C)NC(=O)c2ccc(/C(N)=N/O)cc2)CC1 [SIBRAFIBAN] | 1.14 nM | IC50 [14]: > 50000 nM; IC50 [10]: > 50000 nM; IC50 [12]: > 50000 nM
